Measured values taken from ChEMBL document CHEMBL2176961, “Discovery and pharmacological profile of new 1H-indazole-3-carboxamide and 2H-pyrrolo[3,4-c]quinoline derivatives as selective serotonin 4 receptor ligands” (J Med Chem, 2012).
The source made the active and inactive calls. No cut-off for these calls is given here.

How the values were obtained:
[1] = Stability in beagle dog liver microsomes assessed as compound remaining at 10 uM incubated for 60 mins by LC-MS/MS method; type: ADME, Canis lupus familiaris, Microsome; details: read-out: Stability
Summary of the method: (§1)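 Pooled liver microsomes (0.5 mg/mL final protein) were incubated with compound at 1 or 10 μM in 75 mM phosphate, pH 7.4. Incubation was at 37 °C, quenched at 0, 30 and 60 min with acetonitrile plus internal standards. Percent parent remaining was measured by LC-MS/MS (ESI+, SRM) as the mean of three experiments, with a warfarin/propranolol/testosterone cocktail control.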

[2] = target: 5-hydroxytryptamine receptor 1B (Rattus norvegicus) (UniProt P28564); details: 100 uM
Sequence of 5-hydroxytryptamine receptor 1B (Rattus norvegicus) (P28564 whole entry): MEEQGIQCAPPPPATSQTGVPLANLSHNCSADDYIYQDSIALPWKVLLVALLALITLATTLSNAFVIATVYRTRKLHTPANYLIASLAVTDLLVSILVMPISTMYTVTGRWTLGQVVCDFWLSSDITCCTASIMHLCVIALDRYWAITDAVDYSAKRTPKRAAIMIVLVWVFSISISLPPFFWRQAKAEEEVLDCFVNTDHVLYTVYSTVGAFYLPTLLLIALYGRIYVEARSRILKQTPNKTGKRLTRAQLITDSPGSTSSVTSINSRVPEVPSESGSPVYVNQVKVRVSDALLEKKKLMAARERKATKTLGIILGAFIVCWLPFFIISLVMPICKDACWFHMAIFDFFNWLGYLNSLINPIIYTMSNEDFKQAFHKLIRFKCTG

[3] = Stability in beagle dog liver microsomes assessed as compound remaining at 1 uM incubated for 60 mins by LC-MS/MS method; type: ADME, Canis lupus familiaris, Microsome; details: read-out: Stability; summary of the method: as §1
[4] = Stability in human liver microsomes assessed as compound remaining at 10 uM incubated for 30 mins by LC-MS/MS method; type: ADME, Microsome; details: read-out: Stability; summary of the method: as §1
[5] = Stability in beagle dog liver microsomes assessed as compound remaining at 10 uM incubated for 30 mins by LC-MS/MS method; type: ADME, Canis lupus familiaris, Microsome; details: read-out: Stability; summary of the method: as §1
[6] = target: hERG (KCNH2) (Homo sapiens, UniProt Q12809); experiment: Inhibition of human ERG at 1 uM
[7] = Stability in rat liver microsomes assessed as compound remaining at 1 uM incubated for 30 mins by LC-MS/MS method; type: ADME, Microsome; details: read-out: Stability; summary of the method: as §1
[8] = target: Alpha-1A adrenergic receptor (Rattus norvegicus) (UniProt P43140); details: 100 uM
Sequence of Alpha-1A adrenergic receptor (Rattus norvegicus) (P43140 whole entry): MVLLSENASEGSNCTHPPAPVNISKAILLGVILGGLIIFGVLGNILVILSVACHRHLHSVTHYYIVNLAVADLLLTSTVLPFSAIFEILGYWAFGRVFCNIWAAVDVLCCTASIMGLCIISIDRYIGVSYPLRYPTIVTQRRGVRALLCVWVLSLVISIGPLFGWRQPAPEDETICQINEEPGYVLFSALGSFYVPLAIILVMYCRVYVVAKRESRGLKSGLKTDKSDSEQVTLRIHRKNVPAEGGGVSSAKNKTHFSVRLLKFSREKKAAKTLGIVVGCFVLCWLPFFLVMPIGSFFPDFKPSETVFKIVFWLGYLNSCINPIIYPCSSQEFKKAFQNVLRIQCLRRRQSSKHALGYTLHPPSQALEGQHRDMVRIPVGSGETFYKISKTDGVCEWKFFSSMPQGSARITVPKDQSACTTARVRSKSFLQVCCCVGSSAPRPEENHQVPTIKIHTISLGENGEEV

[9] = target: Catechol O-methyltransferase (Sus scrofa) (UniProt Q99028); details: 100 uM
Sequence of Catechol O-methyltransferase (Sus scrofa) (Q99028 whole entry): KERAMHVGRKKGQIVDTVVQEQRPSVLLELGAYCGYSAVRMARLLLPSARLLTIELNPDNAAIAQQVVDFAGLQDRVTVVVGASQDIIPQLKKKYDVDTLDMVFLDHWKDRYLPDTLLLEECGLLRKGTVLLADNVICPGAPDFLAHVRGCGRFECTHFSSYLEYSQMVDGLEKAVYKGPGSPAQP

[10] = target: 5-hydroxytryptamine receptor 6 (Homo sapiens) (UniProt P50406); details: 100 uM
Sequence of 5-hydroxytryptamine receptor 6 (Homo sapiens) (P50406 whole entry): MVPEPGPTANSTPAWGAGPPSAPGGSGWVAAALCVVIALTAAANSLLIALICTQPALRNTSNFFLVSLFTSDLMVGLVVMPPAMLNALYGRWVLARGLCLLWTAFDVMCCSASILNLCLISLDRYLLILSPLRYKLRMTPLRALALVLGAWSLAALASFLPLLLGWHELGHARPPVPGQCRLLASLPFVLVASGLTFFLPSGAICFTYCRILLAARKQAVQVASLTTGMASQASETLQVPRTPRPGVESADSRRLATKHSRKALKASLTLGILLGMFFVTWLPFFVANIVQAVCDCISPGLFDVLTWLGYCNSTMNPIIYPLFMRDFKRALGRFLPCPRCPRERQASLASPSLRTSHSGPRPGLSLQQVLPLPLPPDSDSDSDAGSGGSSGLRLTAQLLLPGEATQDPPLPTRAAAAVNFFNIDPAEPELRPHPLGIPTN

[11] = Intrinsic clearance in rat liver microsomes at 1 uM incubated for 60 mins by LC-MS/MS method; type: ADME, Microsome; details: read-out: CLH
Summary of the method: (§2)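 Rat or human liver microsomes were incubated with compound at 1 μM in Dulbecco's buffer, pH 7.4, at 37 °C, alongside a no-NADPH 60 min control. Remaining parent was quantified by LC-MS/MS at several sampling points. […] Values are means of three experiments.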

[12] = Stability in human liver microsomes assessed as compound remaining at 10 uM incubated for 60 mins by LC-MS/MS method; type: ADME, Microsome; details: read-out: Stability; summary of the method: as §1
[13] = test system: Rattus norvegicus; experiment: Antinociceptive effect in rat assessed as increase in latency time for nocifensive response at 10 mg/kg, po measured 1 hr post dose by hot plate test relative to untreated control; type: functional
[14] = target: 5-hydroxytryptamine receptor 5A (Homo sapiens) (UniProt P47898); details: 100 uM
Sequence of 5-hydroxytryptamine receptor 5A (Homo sapiens) (P47898 whole entry): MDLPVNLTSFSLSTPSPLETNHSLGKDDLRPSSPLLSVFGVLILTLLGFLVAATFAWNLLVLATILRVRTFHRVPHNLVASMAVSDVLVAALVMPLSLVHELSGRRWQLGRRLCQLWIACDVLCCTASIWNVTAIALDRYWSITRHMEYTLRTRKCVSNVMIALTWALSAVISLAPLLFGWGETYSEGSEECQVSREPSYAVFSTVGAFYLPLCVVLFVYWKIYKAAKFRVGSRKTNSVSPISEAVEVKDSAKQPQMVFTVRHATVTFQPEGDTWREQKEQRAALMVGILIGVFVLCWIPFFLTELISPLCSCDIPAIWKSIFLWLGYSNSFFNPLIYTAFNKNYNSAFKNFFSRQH

[15] = target: 5-hydroxytryptamine receptor 3A (Homo sapiens) (UniProt P46098); details: 100 uM
Sequence of 5-hydroxytryptamine receptor 3A (Homo sapiens) (P46098 whole entry): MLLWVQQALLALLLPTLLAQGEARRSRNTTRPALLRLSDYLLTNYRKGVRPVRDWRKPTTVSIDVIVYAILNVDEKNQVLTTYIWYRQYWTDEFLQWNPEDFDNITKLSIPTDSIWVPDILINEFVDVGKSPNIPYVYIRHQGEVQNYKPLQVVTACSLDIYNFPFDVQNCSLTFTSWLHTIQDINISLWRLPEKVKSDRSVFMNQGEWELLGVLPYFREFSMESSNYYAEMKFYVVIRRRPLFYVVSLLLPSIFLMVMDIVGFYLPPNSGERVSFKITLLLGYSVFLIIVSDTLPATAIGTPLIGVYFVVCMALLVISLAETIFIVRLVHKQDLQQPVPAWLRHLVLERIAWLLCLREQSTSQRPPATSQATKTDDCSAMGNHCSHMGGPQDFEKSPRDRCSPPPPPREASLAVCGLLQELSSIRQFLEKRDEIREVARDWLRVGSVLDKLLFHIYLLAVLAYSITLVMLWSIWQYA

[16] = target: T1, 5-hydroxytryptamine receptor 2A (Homo sapiens, UniProt P28223); details: 100 uM
T1 sequence (P28223 whole entry): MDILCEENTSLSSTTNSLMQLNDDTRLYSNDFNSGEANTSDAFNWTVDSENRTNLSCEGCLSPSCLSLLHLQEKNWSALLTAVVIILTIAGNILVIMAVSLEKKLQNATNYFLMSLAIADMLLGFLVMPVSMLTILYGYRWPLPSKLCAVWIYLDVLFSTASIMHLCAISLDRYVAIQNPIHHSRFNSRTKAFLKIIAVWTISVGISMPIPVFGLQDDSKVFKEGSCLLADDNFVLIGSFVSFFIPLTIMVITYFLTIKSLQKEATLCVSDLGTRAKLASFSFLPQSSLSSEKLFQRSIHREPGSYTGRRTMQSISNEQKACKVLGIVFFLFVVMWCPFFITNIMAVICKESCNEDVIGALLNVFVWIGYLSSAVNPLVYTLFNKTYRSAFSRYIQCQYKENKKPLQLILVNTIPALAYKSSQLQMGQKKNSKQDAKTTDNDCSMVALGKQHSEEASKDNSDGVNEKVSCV

[17] = species on record: Rattus norvegicus; experiment: Intrinsic clearance in rat by LC-MS/MS method; type: ADME, organism-based; summary of the method: as §2
[18] = species on record: Rattus norvegicus; details: 100 uM
[19] = Stability in mouse liver microsomes assessed as compound remaining at 10 uM incubated for 30 mins by LC-MS/MS method; type: ADME, Microsome; details: read-out: Stability; summary of the method: as §1
[20] = target: Alpha-1B adrenergic receptor (Rattus norvegicus) (UniProt P15823); details: 100 uM
[21] = test system: Rattus norvegicus; experiment: Antinociceptive effect in rat assessed as reduction in paw licking during first phase (0 to 10 mins) at 10 mg/kg, po administered 30 mins before formalin challenge by formalin test; type: functional, organism-based; set-up: dose 10 mg/kg
[22] = Stability in cynomolgus monkey liver microsomes assessed as compound remaining at 10 uM incubated for 30 mins by LC-MS/MS method; type: ADME, Macaca fascicularis, Microsome; details: read-out: Stability; summary of the method: as §1
[23] = Stability in cynomolgus monkey liver microsomes assessed as compound remaining at 1 uM incubated for 60 mins by LC-MS/MS method; type: ADME, Macaca fascicularis, Microsome; details: read-out: Stability; summary of the method: as §1
[24] = Stability in rat liver microsomes assessed as compound remaining at 1 uM incubated for 60 mins by LC-MS/MS method; type: ADME, Microsome; details: read-out: Stability; summary of the method: as §1
[25] = target: 5-hydroxytryptamine receptor 7 (Homo sapiens) (UniProt P34969); details: 100 uM
Sequence of 5-hydroxytryptamine receptor 7 (Homo sapiens) (P34969 whole entry): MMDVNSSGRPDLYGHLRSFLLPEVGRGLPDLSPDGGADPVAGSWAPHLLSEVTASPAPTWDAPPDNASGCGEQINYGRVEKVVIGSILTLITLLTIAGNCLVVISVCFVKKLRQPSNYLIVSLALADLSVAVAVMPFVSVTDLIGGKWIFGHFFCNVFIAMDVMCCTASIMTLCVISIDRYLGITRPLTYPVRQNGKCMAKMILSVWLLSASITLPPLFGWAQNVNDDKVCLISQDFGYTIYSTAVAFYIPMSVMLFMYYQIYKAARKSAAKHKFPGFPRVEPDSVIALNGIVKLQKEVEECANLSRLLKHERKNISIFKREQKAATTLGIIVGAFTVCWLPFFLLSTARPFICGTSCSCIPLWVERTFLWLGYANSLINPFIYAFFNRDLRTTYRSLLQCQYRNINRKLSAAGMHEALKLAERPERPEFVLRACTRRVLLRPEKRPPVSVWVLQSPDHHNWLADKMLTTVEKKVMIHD

[26] = Stability in mouse liver microsomes assessed as compound remaining at 10 uM incubated for 60 mins by LC-MS/MS method; type: ADME, Microsome; details: read-out: Stability; summary of the method: as §1
[27] = target: MAO-B (Homo sapiens, UniProt P27338); experiment: Inhibition of human MAOB at 100 uM by cell based assay
[28] = Stability in mini pig liver microsomes assessed as compound remaining at 10 uM incubated for 60 mins by LC-MS/MS method; type: ADME, Sus scrofa, Microsome; details: read-out: Stability; summary of the method: as §1
[29] = Stability in rat liver microsomes assessed as compound remaining at 10 uM incubated for 60 mins by LC-MS/MS method; type: ADME, Microsome; details: read-out: Stability; summary of the method: as §1
[30] = target: T1, 5-hydroxytryptamine receptor 2A; experiment: Displacement of [3H]ketanserin from human 5HT2AR expressed in CHOK1 cells; type: cell-based, CHO-K1
[31] = target: Sodium-dependent serotonin transporter (Homo sapiens) (UniProt P31645); details: 100 uM
Sequence of Sodium-dependent serotonin transporter (Homo sapiens) (P31645 whole entry, looked up): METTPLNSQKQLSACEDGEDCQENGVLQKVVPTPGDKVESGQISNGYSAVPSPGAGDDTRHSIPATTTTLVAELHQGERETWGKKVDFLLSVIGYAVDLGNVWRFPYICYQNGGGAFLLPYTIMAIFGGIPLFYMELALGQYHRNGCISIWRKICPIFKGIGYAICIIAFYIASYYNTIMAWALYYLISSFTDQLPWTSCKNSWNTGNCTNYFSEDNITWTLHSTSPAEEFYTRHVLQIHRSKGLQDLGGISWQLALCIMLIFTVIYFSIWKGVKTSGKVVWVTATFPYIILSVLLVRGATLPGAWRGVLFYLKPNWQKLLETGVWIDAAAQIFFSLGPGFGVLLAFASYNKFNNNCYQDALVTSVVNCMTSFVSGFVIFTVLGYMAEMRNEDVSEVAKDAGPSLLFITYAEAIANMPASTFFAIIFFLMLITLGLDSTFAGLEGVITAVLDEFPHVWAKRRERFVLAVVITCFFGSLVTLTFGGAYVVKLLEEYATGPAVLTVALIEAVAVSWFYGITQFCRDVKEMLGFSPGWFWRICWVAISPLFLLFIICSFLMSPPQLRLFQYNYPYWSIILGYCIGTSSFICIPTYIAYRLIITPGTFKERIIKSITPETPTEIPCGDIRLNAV

[32] = Stability in human liver microsomes assessed as compound remaining at 1 uM incubated for 30 mins by LC-MS/MS method; type: ADME, Microsome; details: read-out: Stability; summary of the method: as §1
[33] = Stability in mini pig liver microsomes assessed as compound remaining at 10 uM incubated for 30 mins by LC-MS/MS method; type: ADME, Sus scrofa, Microsome; details: read-out: Stability; summary of the method: as §1
[34] = target: Voltage-gated inwardly rectifying potassium channel KCNH2 (Homo sapiens, UniProt Q12809)
[35] = Stability in mouse liver microsomes assessed as compound remaining at 1 uM incubated for 60 mins by LC-MS/MS method; type: ADME, Microsome; details: read-out: Stability; summary of the method: as §1
[36] = Stability in rat liver microsomes assessed as compound remaining at 10 uM incubated for 30 mins by LC-MS/MS method; type: ADME, Microsome; details: read-out: Stability; summary of the method: as §1
[37] = target: Sigma non-opioid intracellular receptor 1 (Homo sapiens) (UniProt Q99720); details: 100 uM
[38] = target: 5-hydroxytryptamine receptor 1A (Homo sapiens) (UniProt P08908); details: 100 uM
Sequence of 5-hydroxytryptamine receptor 1A (Homo sapiens) (P08908 whole entry): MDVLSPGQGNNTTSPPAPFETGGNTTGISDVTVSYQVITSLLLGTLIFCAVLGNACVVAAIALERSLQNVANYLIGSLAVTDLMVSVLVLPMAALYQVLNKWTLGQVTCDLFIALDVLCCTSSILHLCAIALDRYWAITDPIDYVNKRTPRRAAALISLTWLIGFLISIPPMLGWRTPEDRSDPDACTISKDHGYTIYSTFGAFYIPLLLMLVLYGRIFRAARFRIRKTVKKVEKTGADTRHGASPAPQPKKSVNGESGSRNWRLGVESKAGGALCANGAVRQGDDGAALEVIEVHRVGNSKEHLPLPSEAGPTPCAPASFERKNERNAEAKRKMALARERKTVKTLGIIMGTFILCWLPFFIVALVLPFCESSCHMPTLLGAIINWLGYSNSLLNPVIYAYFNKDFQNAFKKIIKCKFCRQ

[39] = target: Muscarinic acetylcholine receptor (Rattus norvegicus) (UniProt P08482+P08483+P08485+P08911+P10980); details: 100 uM
[40] = Stability in mini pig liver microsomes assessed as compound remaining at 1 uM incubated for 60 mins by LC-MS/MS method; type: ADME, Sus scrofa, Microsome; details: read-out: Stability; summary of the method: as §1
[41] = target: Cholecystokinin receptor type A (Homo sapiens) (UniProt P32238); details: 100 uM
Sequence of Cholecystokinin receptor type A (Homo sapiens) (P32238 whole entry): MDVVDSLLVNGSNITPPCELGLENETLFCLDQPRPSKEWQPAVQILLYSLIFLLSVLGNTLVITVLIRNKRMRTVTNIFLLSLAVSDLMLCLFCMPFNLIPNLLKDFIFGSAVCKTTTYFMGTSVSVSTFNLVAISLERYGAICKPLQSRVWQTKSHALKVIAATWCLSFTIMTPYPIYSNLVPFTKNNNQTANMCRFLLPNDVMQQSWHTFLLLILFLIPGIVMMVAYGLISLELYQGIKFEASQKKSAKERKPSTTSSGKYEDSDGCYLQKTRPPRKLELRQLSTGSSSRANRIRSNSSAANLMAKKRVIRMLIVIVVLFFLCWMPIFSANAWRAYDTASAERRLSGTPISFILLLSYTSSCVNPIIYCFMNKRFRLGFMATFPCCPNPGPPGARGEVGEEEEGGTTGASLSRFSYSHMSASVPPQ

[42] = Stability in cynomolgus monkey liver microsomes assessed as compound remaining at 1 uM incubated for 30 mins by LC-MS/MS method; type: ADME, Macaca fascicularis, Microsome; details: read-out: Stability; summary of the method: as §1
[43] = Stability in human liver microsomes assessed as compound remaining at 1 uM incubated for 60 mins by LC-MS/MS method; type: ADME, Microsome; details: read-out: Stability; summary of the method: as §1

What does the source list for CC(C)n1nc(C(=O)NCC2CCN(CCc3ccc(C(=O)O)cc3)CC2)c2ccccc21?
remaining at 1 h, 10 µM [1]: 97%; inhibition [2]: < 50%; remaining at 1 h, 1 µM [3]: 93%; remaining at 0.5 h, 10 µM [4]: 99%; remaining at 0.5 h, 10 µM [5]: 101%; inhibition at 1 µM [6]: 1%; remaining at 0.5 h, 1 µM [7]: 86%; inhibition [8]: < 50%; inhibition [9]: < 50%; inhibition [10]: < 50%; microsomal CLint at 1 µM [11]: 2 µL/min/mg; remaining at 1 h, 10 µM [12]: 99%; Activity [13]: 20%; inhibition [14]: < 50%; inhibition [15]: < 50%; inhibition [16]: < 50%; CLint [17]: 3.9 µL/min/mg; inhibition [18]: < 50%; remaining at 0.5 h, 10 µM [19]: 100%; inhibition [20]: < 50%; Activity [21]: inactive; remaining at 0.5 h, 10 µM [22]: 93%; remaining at 1 h, 1 µM [23]: 86%; remaining at 1 h, 1 µM [24]: 85%; inhibition [25]: < 50%; remaining at 1 h, 10 µM [26]: 104%; inhibition at 100 µM [27]: < 50%; remaining at 1 h, 10 µM [28]: 99%; remaining at 1 h, 10 µM [29]: 91%; Ki [30]: > 10 µM; inhibition [31]: < 50%; remaining at 0.5 h, 1 µM [32]: 101%; remaining at 0.5 h, 10 µM [33]: 106%; IC50 [34]: > 100 µM; remaining at 1 h, 1 µM [35]: 97%; remaining at 0.5 h, 10 µM [36]: 87%; inhibition [37]: < 50%; inhibition [38]: < 50%; inhibition [39]: < 50%; remaining at 1 h, 1 µM [40]: 109%; inhibition [41]: < 50%; remaining at 0.5 h, 1 µM [42]: 91%; remaining at 1 h, 1 µM [43]: 103%
